Measured values from different studies.
Each line is one published result; the experiments were not run side by side.
PPARA: Peroxisome proliferator-activated receptor alpha (PPARA, Homo sapiens, UniProt Q07869)
ADRA1B: Alpha-1B adrenergic receptor (ADRA1B, Homo sapiens, UniProt P35368)
CASP1: Caspase-1 (CASP1, Homo sapiens, UniProt P29466)

Compound	target	read-out	mode	technique	notes	Ki [µM]
CCCC[C@H](NC(=O)[C@H](C)c1c(C)[nH]c2ccc(O)cc12)c1ncc(-c2cc3ccccc3nc2OC)[nH]1	Histone deacetylase 3 (HDAC3, Homo sapiens, UniProt O15379)	enzyme activity	inhibitor	–	–	0.06
Cc1c(C)n(Cc2ccc(-c3ccccc3C(=O)O)cc2)c2ccc(C(=O)N[C@@H](C)c3ccc([N+](=O)[O-])cc3)cc12	PPARA	ligand displacement	–	TR-FRET	–	11.2
O=C1c2ccccc2CCN1CCCCN1CCN(c2cccc(Cl)c2Cl)CC1	ADRA1B	ligand displacement	–	radioligand	–	0.649
CC1(COc2ccc(CC3SC(=O)NC3=O)cc2)CCCCC1 (stereo not shown)	PPARA	ligand displacement	–	TR-FRET	–	141
O=C1c2ccccc2CCCN1CCCCN1CCN(c2ccccn2)CC1	ADRA1B	ligand displacement	–	radioligand	–	2.54
O=c1c(O)c(-c2ccc(O)cc2)oc2cc(O)cc(O)c12	CASP1	enzyme activity	inhibitor	fluorescence	–	> 300
CCCCN1CCC(COC(=O)c2ccc(N)c(OCF)c2)CC1	ADRA1B	cell-free assay	–	radioligand	–	> 10
CC(=O)N[C@@H](CCCNC(=N)N)C(=O)NCCOCCOCC(=O)N[C@H](CC(=O)O)C(=O)N1CCC[C@H]1B(O)O	Prolyl endopeptidase (PREP, Homo sapiens, UniProt P48147)	enzyme activity	inhibitor	fluorescence	–	0.0239
COc1ccccc1N1CCN(CCCCN2CCc3ccccc3C2=O)CC1	ADRA1B	ligand displacement	–	radioligand	–	0.0766
O=c1cc(-c2ccc(O)c(O)c2)oc2cc(O)cc(O)c12	CASP1	enzyme activity	inhibitor	fluorescence	–	119
Cc1cccc(C(=O)NCN2CCN(c3ccccc3C#N)CC2)c1	D(2) dopamine receptor (Drd2, Rattus norvegicus, UniProt P61169)	ligand displacement	–	radioligand	cell membranes	1.38
CC(=O)N[C@@H](CC(C)C)C(=O)N[C@@H](CC(C)C)C(=O)N[C@@H](CCCN=C(N)N)C(=O)N[C@H](C(=O)N[C@@H](CCCCN)C(=O)N[C@@H](CCCN=C(N)N)C(N)=O)C(C)C	Proprotein convertase subtilisin/kexin type 7 (Homo sapiens, UniProt Q16549)	enzyme activity	inhibitor	–	–	2.7
CS(=O)(=O)Nc1ccc[nH]c1=S	Insulin-degrading enzyme (IDE, Homo sapiens, UniProt P14735)	cell-free assay	inhibitor	–	–	> 200
